# Source: ChEMBL document CHEMBL3992558, “Benzimidazole inhibitors from the Niclosamide chemotype inhibit Wnt/β-catenin signaling with selectivity over effects on ATP homeostasis” (Bioorg Med Chem, 2017)
# Activity calls are given as the source filed them. The calls are words filed in the database; no cut-off is given here.
# Key:
# Homo sapiens [1] = organism: Homo sapiens; test: Inhibition of Wnt/beta-catenin signaling in human U2OS cells expressing GFP-fused Fzd1 assessed as GFP-Fzd1 internalization by measuring number of punctate formed at 12.5 uM after 6 hrs by confocal microscopic method; format: cell-based
# How it was run: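 U2OS cells stably expressing Frizzled1-GFP were plated in confocal dishes for 24 h, then treated with 12.5 μM compound in DMSO or DMSO for 6 h at 37°C and fixed in 4% paraformaldehyde. Confocal images (488-nm excitation) were read twice, blinded, and punctate was scored versus control on a 0–5 scale (0, 1, 3, 5).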
# Homo sapiens [2] = organism: Homo sapiens; test: Inhibition of Wnt/beta-catenin signaling (unknown origin) expressed in HEK293 cells assessed as inhibition of Wnt3A-stimulated beta-catenin response transcription at 10 uM after 6 hrs by TOPflash dual luciferase reporter gene assay relative to control; format: cell-based
# How it was run: (§1)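 HEK293 cells stably carrying p8xTOPFlash and Renilla pRL-TK were seeded at confluency and given Wnt-3A conditioned medium (from L Wnt-3A cells) containing compound, 0.04–10 μM, or DMSO for 6 h. Lysates were read by dual-luciferase assay. The DMSO/Wnt3A signal was set as 100%, and curves were fit (mean ± SEM, n ≥ 3). Percent inhibition at 10 μM was reported where no IC50 could be fitted.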
# HCT-116 [3] = test: Effect on ATP homeostasis in human HCT116 cells assessed as reduction in ATP level at 2 uM after 3 hrs in glucose supplemented media by ATP bioluminescent assay; details: hct-116, 3 h
# [4] = (§2) Inhibition of Wnt/beta-catenin signaling (unknown origin) expressed in HEK293 cells assessed as inhibition of Wnt3A-stimulated beta-catenin response transcription after 6 hrs by TOPflash dual luciferase reporter gene assay; format: cell-based; details: Homo sapiens, HEK293, 6 h; how it was run: as §1
# HCT-116 [5] = test: Effect on ATP homeostasis in human HCT116 cells assessed as reduction in ATP level at 0.5 to 2 uM after 3 hrs in glucose supplemented media by ATP bioluminescent assay; format: ADME, cell-based; details: hct-116, 3 h
# How it was run: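 HCT-116 cells attached overnight on poly-D-lysine plates, then treated 3 h at 37°C in DMEM with 2mM sodium pyruvate, 2mM L-glutamine and 5mM glucose (0.1% final DMSO). ATP was read by luciferase bioluminescence after lysis with Somatic Cell ATP Releasing Reagent, normalized to DMSO control.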
# HEK293 (Homo sapiens) = test: Effect on ATP homeostasis in human HEK293 cells assessed as reduction in ATP level after 3 hrs in absence of glucose by ATP bioluminescent assay; details: HEK293, 3 h
# Homo sapiens [6] = organism: Homo sapiens; test: Inhibition of Wnt/beta-catenin signaling in human HCT116 cells assessed as downregulation of cytosolic Axin2 protein expression at 5 uM after 18 hrs by Western blot method; format: cell-based
# How it was run: (§3)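 HCT-116 (McCoy's 5A) or SW480 (MEM) cells, each with 10% FBS, were grown 48 h on poly-D-lysine-coated wells to 60–80% confluency. Fresh medium with compound or DMSO (0.1% final) was added for 18 h. Cytosolic fractions (β-catenin, Axin2) were isolated with hypotonic buffer, or whole cells were lysed in Laemmli buffer (c-Myc, Cyclin D1, Survivin). Immunoblots used β-actin as loading control.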
# Homo sapiens [7] = organism: Homo sapiens; test: Inhibition of Wnt/beta-catenin signaling in human SW480 cells assessed as downregulation of survivin protein expression at 5 uM after 18 hrs by Western blot method; format: cell-based; how it was run: as §3
# Homo sapiens [8] = organism: Homo sapiens; test: Inhibition of Wnt/beta-catenin signaling in human SW480 cells assessed as downregulation of cytosolic beta-catenin protein expression at 5 uM after 18 hrs by Western blot method; format: cell-based; how it was run: as §3
# Homo sapiens [9] = organism: Homo sapiens; test: Inhibition of Wnt/beta-catenin signaling in human HCT116 cells assessed as downregulation of survivin protein expression at 5 uM after 18 hrs by Western blot method; format: cell-based; how it was run: as §3
# Homo sapiens [10] = organism: Homo sapiens; test: Inhibition of Wnt/beta-catenin signaling in human SW480 cells assessed as downregulation of Cyclin D1 protein expression at 5 uM after 18 hrs by Western blot method; format: cell-based; how it was run: as §3
# Homo sapiens [11] = organism: Homo sapiens; test: Inhibition of Wnt/beta-catenin signaling (unknown origin) expressed in HEK293 cells assessed as inhibition of Wnt3A-stimulated beta-catenin response transcription at 0.16 uM after 6 hrs by TOPflash dual luciferase reporter gene assay relative to control; format: cell-based
# How it was run: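 TOPFlash/Renilla stable HEK293 cells were split from the same batch as parallel ATP assay plates, attached overnight, then treated 6 h with compound in Wnt-3A conditioned medium. Dual-luciferase read-out was taken relative to the DMSO control. Three separate experiments used different cell batches.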
# HCT-116 [12] = test: Effect on ATP homeostasis in human HCT116 cells assessed as reduction in ATP level after 3 hrs in absence of glucose by ATP bioluminescent assay; format: ADME, cell-based; details: for Activity: human, hct-116, 3 h
# How it was run: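 HCT-116 cells attached overnight on poly-D-lysine plates in McCoy's 5A/10% FBS, then switched to glucose-free DMEM with 2mM sodium pyruvate and 2mM L-glutamine containing compound (0.1% final DMSO). After 3 h at 37°C, 5% CO2, cells were lysed in Somatic Cell ATP Releasing Reagent and ATP was read by luciferase bioluminescence, normalized to DMSO control.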
# HCT-116 [13] = test: Effect on ATP homeostasis in human HCT116 cells assessed as reduction in ATP level at 0.16 uM after 3 hrs in absence of glucose by ATP bioluminescent assay; format: ADME, cell-based; details: hct-116, 3 h
# Homo sapiens [14] = organism: Homo sapiens; test: Inhibition of Wnt/beta-catenin signaling in human HCT116 cells assessed as downregulation of c-Myc protein expression at 5 uM after 18 hrs by Western blot method; format: cell-based; how it was run: as §3
# Homo sapiens [15] = organism: Homo sapiens; test: Inhibition of Wnt/beta-catenin signaling in human HCT116 cells assessed as downregulation of Cyclin D1 protein expression at 5 uM after 18 hrs by Western blot method; format: cell-based; how it was run: as §3
# Homo sapiens [16] = organism: Homo sapiens; test: as §2; format: cell-based; how it was run: as §1
# Homo sapiens [17] = organism: Homo sapiens; test: Inhibition of Wnt/beta-catenin signaling in human SW480 cells assessed as downregulation of cytosolic Axin2 protein expression at 5 uM after 18 hrs by Western blot method; format: cell-based; how it was run: as §3
# Homo sapiens [18] = organism: Homo sapiens; test: Inhibition of Wnt/beta-catenin signaling in human SW480 cells assessed as downregulation of c-Myc protein expression at 5 uM after 18 hrs by Western blot method; format: cell-based; how it was run: as §3
# Homo sapiens [19] = organism: Homo sapiens; test: Inhibition of Wnt/beta-catenin signaling in human HCT116 cells assessed as downregulation of cytosolic beta-catenin protein expression at 5 uM after 18 hrs by Western blot method; format: cell-based; how it was run: as §3
# HCT-116 [20] = test: Effect on ATP homeostasis in human HCT116 cells assessed as reduction in ATP level at 0.31 uM after 3 hrs in absence of glucose by ATP bioluminescent assay; format: ADME, cell-based; details: hct-116, 3 h
SMILES,Activity (Homo sapiens [1]),inhibition (Homo sapiens [2]) [%],IC50 [4] [nM],Activity (HCT-116 [5]),further results
O=[N+]([O-])c1ccc2[nH]c(-c3ccccc3NS(=O)(=O)c3c(F)cccc3F)nc2c1,0,15,,,
Cc1ccc(S(=O)(=O)Nc2ccccc2-c2nc3cc([N+](=O)[O-])ccc3[nH]2)cc1,0,53,,,
CCCCCC[C@H]1C(=O)O[C@H](C)[C@H](NC(=O)c2cccc(NC=O)c2O)C(=O)O[C@@H](C)[C@@H]1OC(=O)CC(C)C [ANTIMYCIN A],,,,,Activity (HCT-116 [3]): Toxic
COc1ccc2[nH]c(-c3cc(Cl)ccc3O)nc2c1,0,,1270,,
Cc1ccc(O)c(-c2nc3cc([N+](=O)[O-])ccc3[nH]2)c1,0,,1690,Non-Toxic,
CS(=O)(=O)Nc1ccccc1-c1nc2cc(C(F)(F)F)ccc2[nH]1,0,74,,,
O=S(=O)(Nc1ccccc1-c1nc2cc(C(F)(F)F)ccc2[nH]1)c1c(F)cccc1F,0,8,,,
Cc1ccc(S(=O)(=O)Nc2ccc(Cl)cc2-c2nc3cc([N+](=O)[O-])ccc3[nH]2)cc1,0,48,,,
Oc1ccc(Cl)cc1-c1nc2cc(C(F)(F)F)ccc2[nH]1,3,,230 to 270,Non-Toxic,EC50 (HEK293 (Homo sapiens)): ≥ 5 µM; inhibition (Homo sapiens [6]): Active; inhibition (Homo sapiens [7]): Active; inhibition (Homo sapiens [8]): Active; inhibition (Homo sapiens [9]): Active; inhibition (Homo sapiens [10]): Active; inhibition (Homo sapiens [11]): 40 to 50%; Activity (HCT-116 [12]): Dose-dependent effect; Activity (HCT-116 [13]): Non-Toxic; inhibition (Homo sapiens [14]): Active; inhibition (Homo sapiens [15]): Active; inhibition (Homo sapiens [16]): Dose-dependent effect; inhibition (Homo sapiens [17]): Active; inhibition (Homo sapiens [18]): Active; inhibition (Homo sapiens [19]): Active
O=[N+]([O-])c1ccc2nc(-c3cc(Cl)cc(Cl)c3O)[nH]c2c1,2,,1540,Toxic,"IC50 (HCT-116 [12]; Homo sapiens, HCT-116, 3 h): < 250 nM"
O=[N+]([O-])c1ccc2[nH]c(-c3cc(Cl)ccc3O)nc2c1,,,,Non-Toxic,Activity (HCT-116 [12]): Dose-dependent effect; Activity (HCT-116 [20]): Non-Toxic
CC[C@H]1/C=C/C=C/C[C@@H](C)[C@H](O)[C@@](C)(O)C(=O)[C@@H](C)[C@H](O)[C@@H](C)C(=O)[C@@H](C)[C@H](O)[C@@H](C)/C=C/C(=O)O[C@@H]2[C@H](C)[C@H](CC1)O[C@]1(CC[C@H](C)[C@H](C[C@@H](C)O)O1)[C@H]2C [OLIGOMYCIN],,,,,Activity (HCT-116 [3]): Toxic
